Consider seven molecules from ChEMBL document CHEMBL5149993, “Rational Design of Photochromic Analogues of Tricyclic Drugs” (J Med Chem, 2021).

The nature of series [1]: Displacement of [3H]-QNB from Wistar rat brain membrane mAChR assessed as inhibition constant incubated for 30 mins by radioligand competitive binding assay. Type of series: cell membranes. An outline of the steps: (§1)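 Female Wistar rat cortex membranes (30 μg protein) in tris-HCl with 6 mM MgCl₂, 200 pM [³H]QNB (Kd 40 pM), ligands from 1 or 10 nM to 300 μM; 30 min at 37 °C equilibrium. Filtration through GF/C filters, scintillation counting. Nonspecific binding defined with 2 μM atropine. One-site competitive fits gave IC50 and Ki; n = 4 per isomer, n = 2 for reference.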

Series [2] is described as follows: Displacement of [3H]-QNB from Wistar rat brain membrane mAChR incubated for 30 mins by radioligand competitive binding assay. In kind it is cell membranes. The gist of the method:
as §1
In general terms: In a radioligand displacement assay an active substance lowers the binding of a labelled ligand.

The target of series [3] is T1, Muscarinic acetylcholine receptor M1 (Homo sapiens) (UniProt P11229).
T1 sequence (whole entry): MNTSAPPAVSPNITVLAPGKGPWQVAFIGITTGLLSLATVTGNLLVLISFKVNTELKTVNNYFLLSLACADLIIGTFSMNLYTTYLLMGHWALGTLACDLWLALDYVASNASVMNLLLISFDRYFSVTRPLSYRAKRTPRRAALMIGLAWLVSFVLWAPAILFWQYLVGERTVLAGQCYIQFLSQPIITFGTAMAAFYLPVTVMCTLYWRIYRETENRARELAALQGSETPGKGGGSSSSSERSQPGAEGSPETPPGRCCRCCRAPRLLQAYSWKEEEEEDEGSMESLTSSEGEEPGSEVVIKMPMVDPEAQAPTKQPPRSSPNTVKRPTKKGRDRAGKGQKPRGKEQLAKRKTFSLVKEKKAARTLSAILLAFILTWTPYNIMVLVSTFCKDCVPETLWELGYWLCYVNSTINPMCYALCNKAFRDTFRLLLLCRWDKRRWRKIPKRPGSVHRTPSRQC
The series can be described thus: Antagonist activity at human M1 mAChR receptor expressed in HEK cells assessed as reduction in total cell response at 100 uM by real-time calcium imaging method relative to control. Type of series: functional, cell-based. Details: scale not given: the % may be the effect or the level left. The gist of the method: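 tsA201 cells transiently transfected with human M1 (± R-GECO1), used 48–72 h post-transfection. OGB-1 AM loading at 10 μM final, 30 min, 37 °C; HEPES bath pH 7.4 with 2 mM CaCl₂. Test at 100 μM against 0.5 μM ACh; cis formed by 2 min 365 nm pre-illumination or continuous 460 nm light. Responses normalized to 0.5 μM ACh maximum; Wilcoxon signed rank test.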

Series [4] can be described thus: Thermal stability of the compound assessed as half life. In kind it is physicochemical.
The next series deals with Cardiac atrium. The series can be described thus: Anticholinergic activity in isolated CD1 mouse CCh-induced bradycardia atrium assessed as recovery of CCh-indued contraction frequency at 100 uM. Type of series: functional, tissue-based. The gist of the method: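 Right atria from CD1 male mice, 10–12 weeks, in carbogenated Krebs, pH 7.4, under 0.2 g tension. Isometric recording of spontaneous contractions after 5–10 min equilibration. Bradycardia induced with CCh 10⁻⁶ M; test compound then added and beats/min measured.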

Series [5] concerns the target T2, Muscarinic acetylcholine receptor M1 (Homo sapiens, UniProt P11229).
T2 sequence (P11229 whole entry): T1 sequence (whole entry)
Put plainly: Displacement of [3H]-pirenzepine from human recombinant M1 receptor expressed in CHO cells incubated for 60 mins by topcount scintillation counter method. In kind it is cell-based. An outline of the steps: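 Membranes from CHO cells with human M1 (45 μg protein), 2 nM [³H]pirenzepine (Kd 13 nM), 60 min at 22 °C. Nonspecific binding with 1 μM atropine. GF/B filtration, scintillation counting. Tested at 1, 10 and 100 μM after 30 min 365 nm irradiation of DMSO stock; % inhibition, duplicate.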

In series [6] the target is Muscarinic acetylcholine receptor M2 (human) (UniProt P08172). The series can be described thus: Displacement of [3H]AF-DX384 from human recombinant M2 receptor expressed in CHO cells by topcount scintillation counter method.

The structures appear in SMILES notation. The source made the active and inactive calls.

As for `CN1CCN(CC(=O)Nc2ccccc2/N=N\c2ccc(N(C)C)cc2)CC1`, the inhibition constant Ki (commonly the dissociation constant of the complex between target and ligand, obtained from inhibition or displacement) in series [1] came to 5.3 µM. Moreover, in series [2], the half-maximal inhibitory concentration (IC50) (commonly the concentration that gives 50% inhibition) turned out to be 32 µM. Also, the Activity in series [3] is 14%.

For `CN1CCN(CC(=O)Nc2ccccc2/N=N/c2ccc(N(C)C)cc2)CC1`, the inhibition constant Ki in series [1] is 5.3 µM. The IC50 in series [2] was determined as 33 µM.

For the molecule `CN1CCN(CC(=O)Nc2ccccc2/N=N\c2cccnc2)CC1.Cl.Cl`, in series [4], the half-life (commonly the time needed for the level to fall by half in the phase considered) came out at 1.18 h. Besides, the inhibition constant Ki in series [1] was 7 µM. The IC50 in series [2] is 42 µM.

As for `CN1CCN(CC(=O)Nc2ccccc2/N=N/c2ccccc2)CC1.Cl.Cl`, in series [4], the half-life came to 3.03 h. Besides, the inhibitory constant (Ki) in series [1] stood at 1.7 µM. The IC50 in series [2] was found to be 9.9 µM. Moreover, in series [3] (filed as antagonist), the Activity was determined as 64%.

`CN1CCN(CC(=O)N2c3ccccc3C(=O)Nc3cccnc32)CC1`: in the series on Cardiac atrium, the outcome was Active.

Consider `CN1CCN(CC(=O)Nc2ccccc2/N=N\c2ccccc2)CC1.Cl.Cl`, for which the half-life in series [4] is 3.03 h. For the same molecule, the inhibition constant (Ki) in series [1] was 1.5 µM. Further, the IC50 was found to be 9.2 µM in series [2], 1.9 µM in series [5] and 28 µM in series [6]. Moreover, the Activity in series [3] (filed as antagonist) was 73%. In addition, the result in the series on Cardiac atrium was Active.

`CN1CCN(CC(=O)Nc2ccccc2/N=N/c2cccnc2)CC1.Cl.Cl`: the half-life in series [4] amounted to 1.18 h. Besides, the inhibitory constant (Ki) in series [1] stood at 6.4 µM. Further, in series [2], the IC50 was determined as 38 µM.
